Screening data from PubChem.
KCC2 mod: KCC2 (human) Cl- transport modulation. B-score of Tl+ flux slope (higher = more flux/activation; lower = inhibition) at 10 µM. KCC2 cells, thallium flux FluoZin-2 fluorescence. actives 2.2% (n = 190,000);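 active means thallium flux slope and its plate-corrected score both differing from the plate sample mean at a set confidence after two filtering rounds, in either direction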;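 further: slope of fluorescence scaled to starting intensity during 10 to 20 s after thallium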
PKD1 kinase inh: PKD1 (human) kinase inhibition; Q15139; PKD1 kinase fluorescence polarization assay; inhibition, % (test concentration not listed); actives 0.056% (n = 200,000); in the data active means inhibition above about 50%
p97 ATPase inh: blocks human p97 ATPase activity. recombinant p97 ATPase, Kinase-Glo ATP luminescence, 3 h. P55072. AID 1481. actives 0.42% (n = 220,000). inhibition, % at 8 µM; in the data active means inhibition above about 15%
Target sequence (P55072 whole entry, looked up): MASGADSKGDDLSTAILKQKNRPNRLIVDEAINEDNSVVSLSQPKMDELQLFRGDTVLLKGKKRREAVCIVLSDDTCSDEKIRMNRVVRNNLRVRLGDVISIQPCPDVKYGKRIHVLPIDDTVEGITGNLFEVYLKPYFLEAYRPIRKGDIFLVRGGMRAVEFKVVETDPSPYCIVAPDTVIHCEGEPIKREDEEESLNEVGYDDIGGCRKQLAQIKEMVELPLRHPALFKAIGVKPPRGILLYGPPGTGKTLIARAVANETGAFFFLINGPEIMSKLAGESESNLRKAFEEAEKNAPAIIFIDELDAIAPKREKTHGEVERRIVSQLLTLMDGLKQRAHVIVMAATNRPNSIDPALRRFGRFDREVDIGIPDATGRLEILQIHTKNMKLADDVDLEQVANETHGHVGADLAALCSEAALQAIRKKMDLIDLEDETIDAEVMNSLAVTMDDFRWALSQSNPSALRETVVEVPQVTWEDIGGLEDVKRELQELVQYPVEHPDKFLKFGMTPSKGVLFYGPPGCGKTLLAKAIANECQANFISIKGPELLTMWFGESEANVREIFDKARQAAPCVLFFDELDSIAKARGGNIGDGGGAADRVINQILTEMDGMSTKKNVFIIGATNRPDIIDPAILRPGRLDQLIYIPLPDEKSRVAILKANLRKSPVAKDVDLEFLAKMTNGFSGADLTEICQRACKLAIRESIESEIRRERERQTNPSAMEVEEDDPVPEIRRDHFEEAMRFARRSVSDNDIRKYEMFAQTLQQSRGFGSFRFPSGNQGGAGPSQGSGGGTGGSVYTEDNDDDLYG
MDM2 E3 inh: Mdm2 E3 ligase (human) inhibition. AID 1230. cell-based MDM2 ubiquitination luciferase reporter, 2 h; 0 = plate control, 100 = twice control, blank-subtracted. signal enhancement, % at 5 µM. actives 0.11% (n = 210,000). Q00987;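 active means signal enhancement of 30% or more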;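 further: luminescence tracks abundance of the self-degrading MDM2-luciferase fusion protein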
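Material: stable MDM2–luciferase fusion reporter cells / Quantity: 2000 cells/well / Dosing: single 5 µM compound dose, 0.2% final DMSO / Buffer or medium: DMEM / Schedule: 4 h cell settling then 2 h compound exposure, 37 °C / Detection: luminescence with SteadyLite reagent, 15 min at room temperature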
ROMK mod: modulators of human ROMK potassium channel. B-score at 10 µM. P48048. Tet-inducible ROMK, thallium flux fluorescence; actives lie on both sides. actives 2% (n = 130,000);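 active means signal ratio slope over the read window, or its plate-corrected B-score, at least 3 SD from the plate mean, either direction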;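 further: B-score of the F/F0 ratio slope over 7 to 12 s after thallium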
DTT redox prof: compounds producing H2O2 with reducing agent – biochemical, NIH compound library profiling, artefact control for MLSCN library redox annotation, primary screen; activation, % at 10 µM; DTT-dependent redox cycling H2O2, phenol red/HRP absorbance; 100% = 100 µM peroxide control, 0% = buffer; actives 0.03% (n = 200,000);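 active means activation of at least 50% relative to the plate's high and low controls in the primary single-dose screen; inactive means activation below 50%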;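 further: compound incubated with DTT at 0.8 mM final as the reducing agent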
ROMK hit retest: confirmation of human ROMK potassium channel modulators; shares compounds with ROMK mod; ROMK thallium flux, fluorescence ratio; active compounds read low; normalized thallium flux (F/F0 slope) at 10 µM; actives 54% (n = 3,000);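 active means Flux at 10 µM at least 3 SD below or above vehicle control mean in one or both replicates; inconclusive means no clear call, values can overlap the other calls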
Each line names hits and unclear results; the compound was inactive in the other large screens (follow-up assays come after a bar, where shown). Rows were chosen to be rich in hits. Some 3.4% of all compounds tested hit in one or more screens of this group.

COc1cccc(C(=O)N2CCC3(CC2)OCCO3)c1	none (no result: PKD1 kinase inh, DTT redox prof)
O=c1[nH]c(=O)n(C2CCCCC2)c(O)c1C1NCCc2ccccc21 (configuration not stated)	none (no result: ROMK mod)
C/C(=C\c1ccc(N(C)C)cc1)[N+](=O)[O-]	ROMK mod -3.7 | ROMK hit retest 0.051
CN1C(=O)C(=Cc2ccccc2Oc2ccc(Cl)cc2)C(=O)N(C)C1=O	none (no result: ROMK mod) | ROMK hit retest inactive
NC1=Nc2ccccc2Oc2ccccc21	none (no result: KCC2 mod, ROMK mod) | ROMK hit retest 0.048
C=CCNC(=S)Nc1ccc(OC(=O)Nc2ccc(Cl)c(Cl)c2)cc1	none (no result: PKD1 kinase inh, MDM2 E3 inh, ROMK mod, DTT redox prof)
CCOC(=O)c1cc2c(cn1)[nH]c1ccccc12	none (no result: MDM2 E3 inh, ROMK mod) | ROMK hit retest inconclusive
CNC(=O)Nc1ccc(C(=O)N/N=C\C23CC[C@@H](O)CC2(O)CC[C@@H]2[C@@H]3CCC3(C)C(C4=CC(=O)OC4)CCC23O)cc1 (some centres not stated)	none (no result: PKD1 kinase inh, ROMK mod, DTT redox prof) | ROMK hit retest inconclusive
CCCCCn1c(=O)c(C(=O)Nc2nc(CC(=O)OCC)cs2)c(O)c2ccccc21	none
CCC(=NCc1cccnc1)c1c(O)n(C2CCCCC2)c(=O)[nH]c1=O	none
O=C1NC(=O)C(=Cc2ccc(Sc3ccccc3)o2)C(=O)N1	none (no result: PKD1 kinase inh, ROMK mod, DTT redox prof)
O=C(/C=C/c1c[nH]c2ccccc12)c1c(O)n(CCc2ccccc2)c(=O)[nH]c1=O	none (no result: PKD1 kinase inh, ROMK mod, DTT redox prof) | ROMK hit retest 0.04
CN1C(=O)C(=Cc2ccc(Sc3ccccc3)o2)C(=O)N(C)C1=O	ROMK mod -5.6 | ROMK hit retest 0.056
C=CCN1C(=O)/C(=C\c2ccc(N3CCOCC3)o2)C(=O)NC1=S	ROMK mod -4.7 | ROMK hit retest 0.052
Cc1ccc(-n2cc(CNC(C)Cc3cnccn3)c(-c3cccc(C)c3)n2)cc1 (configuration not stated)	ROMK mod -3.6 (no result: KCC2 mod) | ROMK hit retest 0.06
OC(c1cccc(Cl)c1)(c1cccc(Cl)c1)C1CN2CCC1CC2 (configuration not stated)	ROMK mod -4.5 | ROMK hit retest 0.052
Clc1ccc2c(c1)C(OC1CN3CCC1CC3)c1ccccc1CS2 (configuration not stated)	none (no result: ROMK mod)
CN(C)c1ccc(C(=O)c2ccc(N(C)C)cc2)cc1	none
O=C1NC(=O)N(c2ccc3c(c2)OCO3)C(=O)/C1=C/c1ccc(N2CCCC2)o1	none (no result: ROMK mod)
CN1CCN(c2cc(N3CCCCCC3)c(F)cc2[N+](=O)[O-])CC1	ROMK mod -3.6 | ROMK hit retest 0.053
CCOc1cc(CNCCc2c[nH]c3ccccc23)cc(Cl)c1OC	ROMK mod -3.2 | ROMK hit retest 0.061
Clc1ccc(OCC#CCN2CCCCCC2)cc1	none (no result: MDM2 E3 inh)
CN1c2ccc([N+](=O)[O-])cc2CC2(C(=O)NC(=O)N(c3ccc(Br)cc3)C2=O)C1c1ccccc1 (configuration not stated)	none (no result: ROMK mod) | ROMK hit retest inactive
O=C(Cc1ccc(Cl)c(Cl)c1)NCC1(N2CCOCC2)CCCCC1	none
CCN1C(=O)C(=Cc2ccc(N3CCOCC3)o2)C(=O)N(CC)C1=S	none (no result: PKD1 kinase inh, ROMK mod, DTT redox prof) | ROMK hit retest 0.054
CCC(=NCCO)c1c(O)n(-c2ccc(Cl)cc2)c(=O)[nH]c1=O	none (no result: KCC2 mod)
O=C1N(c2cccc(Cl)c2)C(c2cccnc2)N2CCCN12 (configuration not stated)	none
CN(C)c1ccc(/C=C/[N+](=O)[O-])cc1	ROMK mod -4.1 | ROMK hit retest 0.037
CC[C@@H](C(N)=O)N1CCCC1=O	none (no result: PKD1 kinase inh, MDM2 E3 inh, ROMK mod, DTT redox prof)
O=c1cccc2n1CC1CC2CN(S(=O)(=O)c2ccccc2)C1 (configuration not stated)	none (no result: KCC2 mod, ROMK mod)
CC(=O)Nc1nnc(CCN(CCc2nnc(NC(C)=O)s2)[N+](=O)[O-])s1	none (no result: PKD1 kinase inh, DTT redox prof)
CCC(=NCc1ccco1)c1c(O)n(C2CCCCC2)c(=O)[nH]c1=O	ROMK mod -4 (no result: KCC2 mod) | ROMK hit retest 0.054
CN1C(=O)/C(=C/c2ccc(N3CCCCCC3)o2)C(=O)NC1=S	none
CCOC(=O)c1nc2ccccc2c(=O)n1-c1ccc(C)cc1C	none (no result: ROMK mod)
Cc1cccc(-n2c(=S)[nH]c3ccccc3c2=O)n1	ROMK mod 2.5 | ROMK hit retest inactive
C#CCOc1cc(C2C3=C(COC3=O)Nc3cc4c(cc32)OCO4)ccc1OC (configuration not stated)	ROMK mod 3.5 | ROMK hit retest inactive
N=C1c2ccccc2CN1NC(=O)c1ccc(Cl)cc1	none (no result: KCC2 mod, ROMK mod)
COC(=O)C1C=C2c3cccc4[nH]cc(c34)CC2N(C)C1 (configuration not stated)	none (no result: PKD1 kinase inh, MDM2 E3 inh, ROMK mod, DTT redox prof) | ROMK hit retest 0.054
CCC(CO)NC(=O)C1C=C2c3cccc4[nH]cc(c34)CC2N(C)C1 (configuration not stated)	none (no result: PKD1 kinase inh, ROMK mod, DTT redox prof)
CCCCC(=O)N/N=C/c1c(O)n(CC)c(=S)[nH]c1=O	ROMK mod 1.9 | ROMK hit retest inactive
COc1ccc(-c2n(-c3ccccn3)c3ccccc3[n+]2-c2ccccn2)cc1	none (no result: PKD1 kinase inh, MDM2 E3 inh, ROMK mod, DTT redox prof)
CN1CCC(C)(O)C2CCCCC21 (configuration not stated)	ROMK mod -11 | ROMK hit retest inactive
CC(C)c1ccc(C2N3CCCN23)cc1 (configuration not stated)	none
CN(C)S(=O)(=O)c1cc(NC(=O)COC(=O)Cc2ccccc2)ccc1Cl	none
Cc1cccc(-n2c(C)nc3ccccc3c2=O)n1	none
CCOC(=O)[C@]1(C#N)[C@@H]2C=CC(C(C)=O)=CN2[C@@H](C(N)=O)[C@@H]1c1ccsc1	ROMK mod -3.6 | ROMK hit retest 0.049
Cc1ccc(-n2c(O)c(C=N)c(=O)n(-c3ccc(C)cc3)c2=O)cc1	none (no result: KCC2 mod, PKD1 kinase inh, ROMK mod, DTT redox prof)
Nc1c([N+](=O)[O-])cc(F)c(N2CCNCC2)c1Br	ROMK mod -3.6 (no result: KCC2 mod) | ROMK hit retest 0.055
O=C(c1ccc2c(c1)ncn2C1CCCCC1)N1CCC2(CC1)OCCO2	ROMK mod 2.4 (no result: KCC2 mod) | ROMK hit retest inactive
CCOc1cc(/C=C2\C(=O)NC(=O)N(CCc3ccc(F)cc3)C2=O)ccc1O	none (no result: PKD1 kinase inh, MDM2 E3 inh, ROMK mod, DTT redox prof)
O=C1N(c2ccccc2)C(c2cccnc2)N2CCCN12 (configuration not stated)	ROMK mod 2.5 | ROMK hit retest inactive
CC1(C)C[C@H]2C=C(C=O)[C@]3(C=O)C[C@]3(C)[C@H]2C1	ROMK mod -9.9 | ROMK hit retest 0.05
CCn1cc(CN2CCCC(C(=O)c3sccc3C)C2)cn1 (configuration not stated)	none (no result: ROMK mod)
CC12CC[C@H]3[C@@H](CCC4(O)C[C@H](O)CCC34/C=N/NC(=O)Cc3ccccc3)C1(O)CCC2C1=CC(=O)OC1 (some centres not stated)	none (no result: PKD1 kinase inh, MDM2 E3 inh, ROMK mod, DTT redox prof) | ROMK hit retest inactive
